# Measurements pooled from the literature.
# Lines come from different studies, so protocols differ.
# FLT3: Receptor-type tyrosine-protein kinase FLT3 (FLT3, Homo sapiens, UniProt P36888)
# FLT3 ITD: Receptor-type tyrosine-protein kinase FLT3 (FLT3, Homo sapiens, UniProt P36888, ITD)
# FLT3 D835Y: Receptor-type tyrosine-protein kinase FLT3 (FLT3, Homo sapiens, UniProt P36888, D835Y)
# FLT3 R834Q: Receptor-type tyrosine-protein kinase FLT3 (FLT3, Homo sapiens, UniProt P36888, R834Q)
# FLT3 D835V/ITD: Receptor-type tyrosine-protein kinase FLT3 (FLT3, Homo sapiens, UniProt P36888, D835V/ITD)
# FLT3 N841I: Receptor-type tyrosine-protein kinase FLT3 (FLT3, Homo sapiens, UniProt P36888, N841I)
Compound,target,observed,technique,concentration,remaining binding [%]
c1cncc(-c2cccc(Nc3nccc(NC4CCCCC4)n3)c2)c1,FLT3,binding,competition with immobilised ligand,10 µM,0.35
CNCc1ccccc1-c1csc([C@@H](C)Nc2nc(C)nc3cc(OC)c(OC)cc23)c1,FLT3 ITD,cell-free assay,competition with immobilised ligand,1 µM,89
O=C(c1ccc(Nc2ncc(Cl)c(-c3cc4ccccc4s3)n2)cc1)N1CCC(N2CCCC2)CC1,FLT3 D835Y,binding,competition with immobilised ligand,1 µM,3.7
O=C(NCC1CCOCC1)c1n[nH]cc1NC(=O)c1c(F)cccc1F,"Receptor-type tyrosine-protein kinase FLT3, autoinhibited (FLT3, Homo sapiens, UniProt P36888)",binding,competition with immobilised ligand,1 µM,78
c1cnn2ncc(-c3ccnc(N4CCC45COC5)n3)c2c1,FLT3 D835Y,binding,,1 µM,62
COc1cnc(Nc2cccc(S(N)(=O)=O)c2)nc1N1CCN(c2ccccc2)CC1,FLT3 R834Q,binding,competition with immobilised ligand,1 µM,54
O=c1nc(-c2ccccn2)sc2ccccc12,FLT3 R834Q,binding,competition with immobilised ligand,1 µM,100
O=C(NCCCN1CCOCC1)c1ccc(Nc2nccc(-c3cc4ccccc4s3)n2)cc1,FLT3 ITD,binding,competition with immobilised ligand,1 µM,50
CC(C)CC(=O)N1CCc2nc(-c3ccc(Br)cc3)nc(N(C)Cc3ccccc3)c2C1,FLT3 D835Y,cell-free assay,competition with immobilised ligand,0.1 µM,100
CN(C)c1nccc(-c2cnc3ncccn23)n1,FLT3 D835Y,binding,,1 µM,78
O=C(NCCCN1CCOCC1)c1ccc(Nc2ncc(Cl)c(-c3ccc(Cl)s3)n2)cc1,FLT3,binding,competition with immobilised ligand,1 µM,7.7
C[C@@H]1CCN(c2nccc(-c3cnn4ncccc34)n2)C1,FLT3 D835Y,binding,,1 µM,100
CN(C)CC#Cc1ccc(OCCCc2sc(N3CCc4cccc(C(=O)Nc5nc6ccccc6s5)c4C3)nc2C(=O)O)c(F)c1,FLT3 D835V/ITD,cell-free assay,competition with immobilised ligand,1 µM,100
C=CC(=O)N1CCC(C(=O)NCC(=O)N2CCN(c3nc(-c4cnc(N)nc4C(F)F)nc(N4CCOCC4)n3)CC2)CC1,FLT3 N841I,binding,competition with immobilised ligand,1 µM,100
CCS(=O)(=O)c1cc2cc(C[C@](O)(CC(C)(C)c3ccc(F)cc3C(N)=O)C(F)(F)F)[nH]c2cn1,FLT3 N841I,cell-free assay,competition with immobilised ligand,1 µM,93
N[C@@H]1CCN(c2nccc(-c3cnn4ncccc34)n2)C1,FLT3 N841I,binding,,1 µM,79
O=C(c1ccc(Nc2nccc(-c3cc4ccccc4s3)n2)cc1)N1CCC(N2CCCC2)CC1,FLT3 D835V/ITD,binding,competition with immobilised ligand,1 µM,8.3
COCCOc1nc(-c2ccc(Cl)nc2)nc2c1CN(C(=O)c1ncn3ccccc13)CC2,"Receptor-type tyrosine-protein kinase FLT3 (FLT3, Homo sapiens, UniProt P36888, D835V)",cell-free assay,competition with immobilised ligand,0.1 µM,100
CN(C)c1ncc(F)c(-c2cnn3ncccc23)n1,FLT3 D835Y,binding,,1 µM,100
O=C(Nc1cccnn1)N1CCC(=Cc2cccc(Oc3ccc(C(F)(F)F)cn3)c2)CC1,FLT3 D835Y,cell-free assay,competition with immobilised ligand,1 µM,100
O=C(c1ccc(Nc2ncc(Cl)c(-c3ccc(Cl)s3)n2)cc1)N1CCC(N2CCCC2)CC1,"Receptor-type tyrosine-protein kinase FLT3 (FLT3, Homo sapiens, UniProt P36888, K663Q)",binding,competition with immobilised ligand,1 µM,1.3
